In ChEMBL document CHEMBL4266010, “Synthesis, Biological Evaluation of Fluorescent 23-Hydroxybetulinic Acid Probes, and Their Cellular Localization Studies” (ACS Med Chem Lett, 2018):
The source made the active and inactive calls. No cut-off for these calls is given here.

How the values were obtained:
[1] = test system: B16-F10; experiment: Induction of mitochondrial membrane potential loss in mouse B16F10 cells at 1.5 to 6 uM after 48 hrs by JC-1 dye based flow cytometry; format: functional, cell-based
Method in brief: (§1)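 B16F10 cells incubated 48 h with parent acid (0, 7.5, 15, 30 μM) or probe (0, 1.5, 3.0, 6.0 μM), then stained with JC-1. Percentage of cells with collapsed mitochondrial membrane potential determined by flow cytometry.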

[2] = test system: B16-F10; experiment: Induction of apoptosis in mouse B16F10 cells assessed as increase in caspase-3 protein expression at 1.5 to 6 uM after 48 hrs by Western blot analysis; format: functional, cell-based
Method in brief: (§2)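 B16F10 cells treated with parent acid (0, 7.5, 15, 30 μM) or probe (0, 1.5, 3.0, 6.0 μM). Bax, Bcl-2, cytochrome c, caspase 3 and caspase 9 detected by Western blot with GAPDH loading control. Band density normalized to GAPDH as relative expression. Values are mean ± SD of three independent experiments; P values for control vs treated.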

[3] = Drug uptake in mouse B16F10 cell nucleus at 4 uM after 1 hr by DAPI staining based confocal laser scanning microscopic method; format: ADME, subcellular; conditions: b16-f10, 1 h
[4] = test system: MCF7; experiment: Antiproliferative activity against human MCF7 cells after 72 hrs by MTT assay; format: functional, cell-based; conditions: MCF7, 72 h
Method in brief: (§3)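 MTT assay on B16F10 mouse skin melanoma, MCF-7 human breast cancer and Helf human embryonic lung fibroblast cells. Doxorubicin served as reference. Values are mean ± SD of three independent experiments.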

[5] = Drug uptake in mouse B16F10 cells at 10 uM up to 240 mins mins by flow cytometry; format: ADME, cell-based; conditions: b16-f10, 4 h
Method in brief: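 Live B16F10 cells incubated with 10 μM coumarin probe over a time course (0–120 min and beyond). Intracellular fluorescence intensity quantified by flow cytometry.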

[6] = Drug uptake in mouse B16F10 cell mitochondria at 4 uM after 1 hr by MitoTracker dye based confocal laser scanning microscopic method; format: ADME; conditions: b16-f10, 1 h
Method in brief: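 Live B16F10 cells incubated 1 h with the coumarin probe at 4 μM together with MitoTracker. Imaged by confocal laser scanning microscopy with probe excitation at 415 nm (green) and MitoTracker […] at 579 nm (red). Colocalization read from overlay of the two channels.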

[7] = Drug uptake in mouse B16F10 cells after 15 mins by fluorescence microscopic method; format: ADME, cell-based; conditions: b16-f10, 0.25 h
Method in brief: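 Live B16F10 cells incubated with the coumarin-labelled probe (10 μM among several concentrations) over a time course. Intracellular fluorescence imaged by fluorescence microscopy. Probe excitation/emission maxima 415/475 nm.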

[8] = Antiproliferative activity against HELF after 72 hrs by MTT assay; parameters: species or system Homo sapiens; method in brief: as §3
[9] = test system: B16-F10; experiment: Antiproliferative activity against mouse B16F10 cells after 72 hrs by MTT assay; format: functional, cell-based; conditions: B16-F10, 72 h; method in brief: as §3
[10] = test system: B16-F10; experiment: Induction of apoptosis in mouse B16F10 cells assessed as increase in caspase-9 protein expression at 1.5 to 6 uM after 48 hrs by Western blot analysis; format: functional, cell-based; method in brief: as §2
[11] = test system: B16-F10; experiment: Induction of apoptosis in mouse B16F10 cells assessed as decrease in Bcl2 protein expression at 1.5 to 6 uM after 48 hrs by Western blot analysis; format: functional, cell-based; method in brief: as §2
[12] = test system: B16-F10; experiment: Induction of apoptosis in mouse B16F10 cells assessed as increase in Bax protein expression at 1.5 to 6 uM after 48 hrs by Western blot analysis; format: functional, cell-based; method in brief: as §2
[13] = test system: B16-F10; experiment: Induction of apoptosis in mouse B16F10 cells assessed as increase in cytochrome-c protein expression at 1.5 to 6 uM after 48 hrs by Western blot analysis; format: functional, cell-based; method in brief: as §2
[14] = Drug uptake in mouse B16F10 cell lysosomes at 4 uM after 1 hr by LysoTracker staining based confocal laser scanning microscopic method; format: ADME, subcellular, Lysosome; conditions: b16-f10, 1 h
Method in brief: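 Live B16F10 cells co-stained with the coumarin probe at 4 μM and LysoTracker Red, with DAPI nuclear counterstain. Imaged by confocal microscopy, probe visualized as green and lysosomes as red.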

[15] = test system: B16-F10; experiment: Induction of apoptosis in mouse B16F10 cells assessed as increase in cytochrome-c protein expression at 7.5 to 30 uM after 48 hrs by Western blot analysis; format: functional, cell-based; method in brief: as §2
[16] = test system: B16-F10; experiment: Induction of apoptosis in mouse B16F10 cells assessed as increase in caspase-3 protein expression at 7.5 to 30 uM after 48 hrs by Western blot analysis; format: functional, cell-based; method in brief: as §2
[17] = test system: B16-F10; experiment: Induction of apoptosis in mouse B16F10 cells assessed as increase in caspase-9 protein expression at 7.5 to 30 uM after 48 hrs by Western blot analysis; format: functional, cell-based; method in brief: as §2
[18] = test system: B16-F10; experiment: Induction of mitochondrial membrane potential loss in mouse B16F10 cells at 15 uM after 48 hrs by JC-1 dye based flow cytometry (reference value: 1.79%); format: functional; method in brief: as §1
[19] = test system: B16-F10; experiment: Induction of mitochondrial membrane potential loss in mouse B16F10 cells at 7.5 uM after 48 hrs by JC-1 dye based flow cytometry (reference value: 1.79%); format: functional; method in brief: as §1
[20] = test system: B16-F10; experiment: Induction of apoptosis in mouse B16F10 cells assessed as increase in Bax protein expression at 7.5 to 30 uM after 48 hrs by Western blot analysis; format: functional, cell-based; method in brief: as §2
[21] = test system: B16-F10; experiment: Induction of apoptosis in mouse B16F10 cells assessed as decrease in Bcl2 protein expression at 7.5 to 30 uM after 48 hrs by Western blot analysis; format: functional, cell-based; method in brief: as §2
[22] = test system: B16-F10; experiment: Induction of mitochondrial membrane potential loss in mouse B16F10 cells at 30 uM after 48 hrs by JC-1 dye based flow cytometry (reference value: 1.79%); format: functional; method in brief: as §1
[23] = Drug uptake in mouse B16F10 cells up to 50 uM after 1 hr by fluorescence microscopic method; format: ADME, cell-based; conditions: b16-f10, 1 h
Method in brief: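 Live B16F10 cells stained 1 h with the unconjugated coumarin dye at up to 50 μM as control. Intracellular fluorescence examined by microscopy.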

Compound	IC50 [4] [µM]	IC50 [9] [µM]	IC50 [8] [µM]	also measured
C=C(C)[C@@H]1CC[C@]2(C(=O)O)CC[C@]3(C)[C@H](CC[C@@H]4[C@@]5(C)CC[C@H](O)[C@@](C)(COC(=O)CCC(=O)NCCNC(=O)c6cc7ccc(N(CC)CC)cc7oc6=O)[C@@H]5CC[C@]43C)[C@@H]12	6.26	4.07	11.7	Activity [1]: Active; Activity [2]: Active; Drug uptake [3]: Not Active; Drug uptake [5]: Active; Drug uptake [6]: Active; Drug uptake [7]: Dose-dependent effect; Activity [10]: Active; Activity [11]: Active; Activity [12]: Active; Activity [13]: Active; Drug uptake [14]: Not Active
C=C(C)[C@@H]1CC[C@]2(C(=O)O)CC[C@]3(C)[C@H](CC[C@@H]4[C@@]5(C)CC[C@H](O)[C@@](C)(COC(=O)CCCCCNC(=O)c6cc7ccc(N(CC)CC)cc7oc6=O)[C@@H]5CC[C@]43C)[C@@H]12	37.8	12.3	79.7	–
COc1cccc2c1C(=O)c1c(O)c3c(c(O)c1C2=O)C[C@@](O)(C(=O)CO)C[C@@H]3O[C@H]1C[C@H](N)[C@H](O)[C@H](C)O1 [DOXORUBICIN]	0.15	0.19	0.21	–
C=C(C)[C@@H]1CC[C@]2(C(=O)O)CC[C@]3(C)[C@H](CC[C@@H]4[C@@]5(C)CC[C@H](O)[C@@](C)(COC(=O)CCC(=O)OCCOC(=O)c6cc7ccc(N(CC)CC)cc7oc6=O)[C@@H]5CC[C@]43C)[C@@H]12	19.7	11.8	23.8	–
C=C(C)[C@@H]1CC[C@]2(C(=O)O)CC[C@]3(C)[C@H](CC[C@@H]4[C@@]5(C)CC[C@H](O)[C@@](C)(COC(=O)CCC(=O)NCCCCNC(=O)c6cc7ccc(N(CC)CC)cc7oc6=O)[C@@H]5CC[C@]43C)[C@@H]12	9.7	7.77	17.6	–
C=C(C)[C@@H]1CC[C@]2(C(=O)O)CC[C@]3(C)[C@H](CC[C@@H]4[C@@]5(C)CC[C@H](O)[C@@](C)(CO)[C@@H]5CC[C@]43C)[C@@H]12	20.8	24.5	31.5	Activity [15]: Active; Activity [16]: Active; Activity [17]: Active; Activity [18]: 22.85%; Activity [19]: 10.57%; Activity [20]: Active; Activity [21]: Active; Activity [22]: 42.87%
CCN(CC)c1ccc2cc(C(=O)NCCNC(=O)CCC(=O)O)c(=O)oc2c1	–	> 100	–	Drug uptake [23]: Not Active
C=C(C)[C@@H]1CC[C@]2(C(=O)O)CC[C@]3(C)[C@H](CC[C@@H]4[C@@]5(C)CC[C@H](O)[C@@](C)(COC(=O)CCC(=O)OCCOCCOCCOC(=O)c6cc7ccc(N(CC)CC)cc7oc6=O)[C@@H]5CC[C@]43C)[C@@H]12	24.2	30	19.4	–
C=C(C)[C@@H]1CC[C@]2(C(=O)O)CC[C@]3(C)[C@H](CC[C@@H]4[C@@]5(C)CC[C@H](O)[C@@](C)(COC(=O)CCC(=O)OCCOCCOC(=O)c6cc7ccc(N(CC)CC)cc7oc6=O)[C@@H]5CC[C@]43C)[C@@H]12	30.5	35.5	21.4	–

Continued by falling IC50 [9], values first:

IC50 [4] [µM]	IC50 [9] [µM]	Compound	IC50 [8] [µM]	also measured
19.9	11.5	C=C(C)[C@@H]1CC[C@]2(C(=O)O)CC[C@]3(C)[C@H](CC[C@@H]4[C@@]5(C)CC[C@H](O)[C@@](C)(COC(=O)CCC(=O)NCCOC(=O)c6cc7ccc(N(CC)CC)cc7oc6=O)[C@@H]5CC[C@]43C)[C@@H]12	24	–
18.1	11.3	C=C(C)[C@@H]1CC[C@]2(C(=O)O)CC[C@]3(C)[C@H](CC[C@@H]4[C@@]5(C)CC[C@H](O)[C@@](C)(COC(=O)CCCNC(=O)c6cc7ccc(N(CC)CC)cc7oc6=O)[C@@H]5CC[C@]43C)[C@@H]12	27.8	–
18.1	10.5	C=C(C)[C@@H]1CC[C@]2(C(=O)O)CC[C@]3(C)[C@H](CC[C@@H]4[C@@]5(C)CC[C@H](O)[C@@](C)(COC(=O)CCC(=O)OCCNC(=O)c6cc7ccc(N(CC)CC)cc7oc6=O)[C@@H]5CC[C@]43C)[C@@H]12	25.1	–
8.16	5.25	C=C(C)[C@@H]1CC[C@]2(C(=O)O)CC[C@]3(C)[C@H](CC[C@@H]4[C@@]5(C)CC[C@H](O)[C@@](C)(COC(=O)COCCOCCNC(=O)c6cc7ccc(N(CC)CC)cc7oc6=O)[C@@H]5CC[C@]43C)[C@@H]12	10.8	–
